Only some compounds are listed: those with a hit (about 0.72% of all), similar ones and a draw of the others.
bIAP activator – increases bovine intestinal alkaline phosphatase activity; purified bovine IAP, CDP-star luminescence, 30 min; stronger effect = higher value; fold of DMSO-control signal, blank-subtracted; activation factor at 20 µM; 0.17% of 200,000 active; AID 1016;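 active = activation factor of 2 or more at 20 µM, a signal rise over negative controls twice the positive control's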
mIAP act – increases mouse intestinal alkaline phosphatase activity. 0.24% of 330,000 active. activation factor at 10 µM. muIAP, CDP-Star luminescence, 30 min; stronger effect = higher value; 1 = vehicle-only enzyme signal, 0 = enzyme-free wells;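 active = activation factor of at least 2 at 20 µM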
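Assay system: mouse IAP enzyme / Compound: DMSO-dissolved test compounds / Timing: 30 min, room temperature / Measured by: luminescence from enzymatic CDP-Star hydrolysis / Control set: DMSO-only wells, enzyme-free buffer wells as negative control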
hIAP act – increases human intestinal alkaline phosphatase activity; 0.16% of 330,000 active; P09923; purified human IAP, CDP-Star luminescence, 30 min; stronger effect = higher value; 1 = vehicle-only enzyme, 0 = enzyme-free background; AID 2524; activation factor at 10 µM;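 active = activation factor of the enzyme at least 2-fold when tested at 20 µM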
Target sequence (P09923 whole entry, looked up): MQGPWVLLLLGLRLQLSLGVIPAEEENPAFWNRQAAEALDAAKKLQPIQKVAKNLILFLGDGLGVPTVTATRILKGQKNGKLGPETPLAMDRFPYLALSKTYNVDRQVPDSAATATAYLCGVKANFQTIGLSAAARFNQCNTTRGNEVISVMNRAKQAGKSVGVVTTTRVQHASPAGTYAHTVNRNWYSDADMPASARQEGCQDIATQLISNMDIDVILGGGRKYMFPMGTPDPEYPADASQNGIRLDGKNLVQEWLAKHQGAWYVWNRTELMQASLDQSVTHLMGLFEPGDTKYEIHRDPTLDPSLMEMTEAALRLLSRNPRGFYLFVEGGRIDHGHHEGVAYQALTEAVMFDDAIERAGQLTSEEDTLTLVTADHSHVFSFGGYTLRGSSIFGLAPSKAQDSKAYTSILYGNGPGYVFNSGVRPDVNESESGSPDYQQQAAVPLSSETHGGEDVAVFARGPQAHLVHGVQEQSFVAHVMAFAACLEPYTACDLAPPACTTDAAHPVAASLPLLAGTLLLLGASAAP
bIAP inhibitor – blocks bovine intestinal alkaline phosphatase activity; 190,000 tested, under 10 active; purified bovine IAP, CDP-star luminescence, 30 min; inhibition, % at 20 µM;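 active = over 50% inhibition of intestinal alkaline phosphatase at 20 µM in the single-dose screen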
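System: purified bovine intestinal alkaline phosphatase (IAP) enzyme; Input: IAP diluted 1/65,000,000 in the well; Measured by: CDP-star luminescence signal; Compound dosing: 20 µM single dose; Incubation: 30 min reaction at room temperature.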
mIAP inh – blocks mouse intestinal alkaline phosphatase; inhibition, % at 10 µM; purified mouse IAP, CDP-Star luminescence, 30 min; 0.2% of 330,000 active; AID 2806;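 active = inhibition of at least 40% at 10 µM in the primary screen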
hIAP inh – blocks human intestinal alkaline phosphatase. P09923. purified IAP, CDP-Star luminescence, 30 min. inhibition, % at 10 µM. 0.12% of 330,000 active;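 active = inhibition reaching a set limit with compound at 10 µM in the primary screen, cut at about 35% in these data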
Numbers stand for hits; i = inactive; nt = no result given.

SMILES	bIAP activator	mIAP act	hIAP act	bIAP inhibitor	mIAP inh	hIAP inh
S=C(Nc1ccc(Br)cc1)NC1CCCCC1	i	2.5	i	i	i	i
CC(C)CCNC(=O)c1ccc2c(SCC(=O)O)c3c(nc2c1)CCCC3	2.4	i	i	i	i	i
CC(C)n1c(C(O)c2ccc3c(c2)OCO3)nc2ccccc21 (centres undefined)	2.6	i	i	i	i	i
Cc1cc(NC(=O)C2CC(c3ccc(F)cc3)=NO2)no1 (centres undefined)	i	i	i	i	i	i
COc1ccc(-n2c(C)cc(/C=C3\SC(=S)NC3=O)c2C)cc1	i	i	i	i	i	i
CCN1/C(=C\C=C2\C(=O)N(C)C(=S)N2C)Sc2ccccc21	i	i	i	i	i	37.3
O=C(NN=C1CCCC1)c1sc2ccccc2c1Cl	i	i	i	i	i	i
CCn1c2ccccc2c2nnc(SCCN3CCCCC3)nc21	nt	i	i	nt	i	i
COc1nc(OCC#N)nc(N(C)C)n1	i	i	i	i	i	i
COc1ccc(N(C(=O)c2ccn[nH]2)C(C(=O)NC(C)(C)C)c2ccc(F)cc2)cc1 (centres undefined)	3	i	i	i	i	i
c1ccc(CCNc2nc(-c3cccnc3)cs2)cc1	i	i	i	i	i	i
CCCCC(=O)NC(=S)NNC(=O)CCc1ccccc1	nt	i	i	nt	i	i
Cn1c(=O)c2c(nc(SCc3nc(N)nc(N4CCCCC4)n3)n2C)n(C)c1=O	i	i	i	i	i	i
O=C(O)Cc1ccc(O)c(O)c1	nt	i	i	nt	59.8	i
Cc1ccc(Cl)cc1NC(=O)NCCN1CCCCC1	nt	i	i	nt	i	i
CCC(=O)N1CCN(c2ccc(NC(=O)COc3ccc(CC)cc3)cc2)CC1	nt	i	i	nt	i	i
FC(F)(F)c1cccc(NC(=S)NCC2COc3ccccc3O2)c1 (centres undefined)	i	3.6	i	i	i	i
COc1ccc(OC)c(NC(=O)CSCc2cnn(-c3ccccc3)c2-n2cccc2)c1	i	i	i	i	i	i
CCN(CC)c1ccc(NC(=O)CN2CCN(S(=O)(=O)c3cc(Cl)ccc3OC)CC2)cc1	i	i	i	i	i	i
CCCNC(=O)c1ccc2c(c1)C1C3CCC(C3)C1C(c1ccccc1)N2 (centres undefined)	2	i	i	i	i	i
COc1cc2nc(SCC(=O)NCCc3ccccc3)n(Cc3ccco3)c(=O)c2cc1OC	2	i	i	i	i	i
CC(=O)NNC(=S)NC(=O)C(c1ccccc1)c1ccccc1	2.7	i	i	i	i	i
CN(CCC#N)S(=O)(=O)c1ccc2[nH]cc(C(=O)NCCc3ccccc3)c(=O)c2c1	i	i	i	i	i	i
Cc1ccc(N=C2NC(=O)/C(=C\c3ccco3)S2)cc1	i	i	i	i	45	i
Cc1ccc(NC(=S)NCCC(c2ccccc2)c2ccccc2)c(C)c1	i	4.07	i	i	i	i
SMILES	bIAP activator	mIAP act	hIAP act	bIAP inhibitor	mIAP inh	hIAP inh
COc1cccc(NC(=O)Nc2ccncc2)c1	i	i	i	i	i	i
O=C(COC(=O)c1ccc(S(=O)(=O)NCc2ccco2)cc1)Nc1ccccc1OC(F)F	2.4	i	i	i	i	i
CCn1ccnc1CNCc1cn(-c2cc(C)ccc2C)nc1-c1ccccc1	2.7	i	i	i	i	i
Cc1ccccc1CSCC(=O)NCc1ccco1	2.2	i	i	i	i	i
O=C(Nc1ccc(Oc2ccccc2)nc1)C1CCN(Cc2ccco2)CC1	nt	i	i	nt	i	i
Cc1ccc(NC(=O)NCCN2CCCCC2)cc1C	nt	i	i	nt	i	i
CCNC(=S)NNC(=O)c1cccn(Cc2ccc(Cl)cc2)c1=O	i	i	i	i	i	i
Fc1cccc(NC(=S)NCc2ccccc2Cl)c1	nt	3	i	nt	i	i
COc1ccc(-n2c(=O)c3ccccc3n(CC(=O)NCc3ccco3)c2=O)cc1	i	i	i	i	i	i
O=C1CCCCN1CC(=O)N1CCCC(Nc2ccc(F)cc2)C1 (centres undefined)	nt	i	i	nt	44	i
CCOc1ccc(NC(=O)C2Cc3ccccc3CN2S(=O)(=O)CC)cc1 (centres undefined)	i	i	i	i	i	i
COc1ccccc1NC(=S)NC1CCCCCCCCCCC1	nt	2.3	i	nt	i	i
COC(=O)c1ccc(NC(=S)NC2CCCCC2C)cc1 (centres undefined)	i	2.6	i	i	i	i
CSc1nnc(-c2ccco2)c(-c2ccco2)n1	i	i	i	i	46	i
COc1ccccc1CNC(=O)CSCc1cnn(-c2ccccc2)c1-n1cccc1	3.6	i	i	i	i	i
CCOc1cc(C)ccc1OCc1nnc(SCC(=O)c2cccc([N+](=O)[O-])c2)n1CC	i	i	i	i	i	i
CSCCC(NC(=O)c1cccc(C)c1)C(=O)OCC(=O)NC(=O)c1cccn1C (centres undefined)	i	i	i	i	i	i
COc1cc([C@@H]2c3cc4c(cc3[C@@H](O[C@@H]3O[C@@H]5CO[C@@H](C)O[C@H]5[C@H](O)[C@H]3O)[C@H]3COC(=O)[C@H]23)OCO4)cc(OC)c1O	nt	i	i	nt	i	i
O=C(COc1cc(Cl)c(Cl)cc1Cl)NC(=O)Nc1ccc2c(c1)OCCO2	2.6	i	i	i	i	i
COC(=O)Nc1ccc(S(=O)(=O)Nc2ccc(C)cc2)cc1	i	nt	nt	i	nt	nt
O=C(NCc1ccc2c(c1)OCO2)C1CCN(Cc2cnn(-c3ccccc3)c2-n2cccc2)CC1	2.1	i	i	i	i	i
Cc1c(Cl)cccc1NC(=O)CNC(=O)CCS(=O)(=O)c1ccc(F)cc1	nt	i	i	nt	i	i
COCCc1nc2ccc(C(=O)N(C)Cc3cccc(-n4cccn4)c3)cc2o1	nt	i	i	nt	i	i
Cc1ccc2cc3cc(C(=O)NCCCN4CCc5ccccc5C4)oc3nc2c1	i	i	i	i	i	i
COc1ccc(-c2c(C)n([O-])c(C)c(C)[n+]2=O)cc1OC	i	i	i	i	i	i
SMILES	bIAP activator	mIAP act	hIAP act	bIAP inhibitor	mIAP inh	hIAP inh
CC1=C(C(=O)OCc2ccccc2)C(c2ccc(Cl)cc2)NC(=O)N1CCCC(=O)O (centres undefined)	nt	i	i	nt	i	i
COc1ccc2c(c1)c(=O)cc(C)n2CC(=O)NCc1ccco1	5.3	i	i	i	i	i
O=C(CNC(=S)NC(=O)c1cccs1)c1ccccc1	i	i	i	i	i	i
Cc1ccc(S(=O)(=O)N2CCN(C(=O)c3cc4c(s3)CCC(C)C4)CC2)cc1 (centres undefined)	nt	i	i	nt	i	i
Cc1cc(C)n(-c2nc(NCCC(C)C)c3c4c(sc3n2)COC(C)(C)C4)n1	2.4	nt	nt	i	nt	nt
C/C(=N\NC(=O)C1CCCC1)c1ccc(Cl)c(Cl)c1	nt	i	i	nt	62.8	i
CCOC(=O)c1ccc(NC(=S)NC2CCCC2)cc1	i	2.2	i	i	i	i
Oc1cccc(/C=N/Nc2nn3cnnc3c3ccccc23)c1	nt	i	i	nt	i	i

Screening data: PubChem, Sanford-Burnham Center for Chemical Genomics
